This note sets out measurements from ChEMBL document CHEMBL4406881, “Design, synthesis and biological evaluation of benzoylacrylic acid shikonin ester derivatives as irreversible dual inhibitors of tubulin and EGFR” (Bioorg Med Chem, 2019).

SMILES strings stand for the structures. pIC50: −log10 of the molar value.

Data set [1] in a line: Cytotoxicity against human LO2 cells assessed as reduction in cell viability after 24 hrs by MTT assay. Format: cell-based, L02. In outline: (§1)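 MTT colorimetric assay. Cells in log phase in medium with 10% FBS were seeded at 10⁴ cells/well and left overnight at 37 °C, 5% CO₂ to reattach. Compounds were added at 0.1, 1, 10 and 100 μM in 10% FBS for 24 h. IC50 reported as mean ± SD of three independent experiments.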
In general terms: Tetrazolium dyes change colour on reduction, which living cells bring about.

The next data set deals with HeLa. As to the kind of experiment: Antiproliferative activity against human HeLa cells assessed as reduction in cell viability after 24 hrs by MTT assay. Format: functional, cell-based. In outline: as §1
In another data set the test system is MCF7. The data set is described as follows: Antiproliferative activity against human MCF7 cells assessed as reduction in cell viability after 24 hrs by MTT assay. Format: functional, cell-based. The note with it: MCF7, 24 h. In outline: as §1
Data set [2] deals with A549. The data set is described as follows: Antiproliferative activity against human A549 cells assessed as reduction in cell viability after 24 hrs by MTT assay. The note with it: A549, 24 h. Format: functional, cell-based.
A further data set relates to NCI-H460. As to the kind of experiment: Antiproliferative activity against human H460 cells assessed as reduction in cell viability after 24 hrs by MTT assay. As to conditions: NCI-H460, 24 h. Format: functional, cell-based. In outline:
as §1

In another data set the test system is NCI-H1975. The data set is described as follows: Antiproliferative activity against human NCI-H1975 cells assessed as reduction in cell viability after 24 hrs by MTT assay. Format: functional, cell-based. The note with it: NCI-H1975, 24 h. In outline:
as §1

Data set [3] concerns the target T1, Epidermal growth factor receptor (Homo sapiens, UniProt P00533). The data set is described as follows: Inhibition of C-terminal His-tagged N-terminal GST-tagged human EGFR (668 to 1210 residues) expressed in baculovirus infected Sf9 cells after 30 mins in presence of gamma-[32p-ATP] binding assay.
A further data set deals with Tubulin (Homo sapiens) (UniProt P68371+Q9H4B7+P0DPH7+P68366+Q13509+Q71U36+P04350+Q3ZCM7+P07437+P68363+Q9BQE3+Q6PEY2+Q13885+Q9BVA1+Q9BUF5). The data set is described as follows: Inhibition of microtubule polymerization in human A549 cells assessed as polymerized tubulin expression at 1 uM after 24 hrs by immuno blot analysis. Format: cell-based.
In data set [4] the target is T1, Epidermal growth factor receptor. The data set is described as follows: Potency index, ratio of shi-konin IC50 to compound IC50 for inhibition of C-terminal His-tagged N-terminal GST-tagged human EGFR (668 to 1210 residues) expressed in baculovirus infected Sf9 cells after 30 mins in presence of gamma-[32p-ATP] binding assay.
Data set [5] can be described thus: Toxicity in ip dosed Balb/c mouse xenografted with human A549 cells assessed as reduction in body weight at 2 mg/kg, ip administered once every two days for 32 days and measured for every 2 days. As to conditions: in vivo. Format: organism-based. In outline:
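Female BALB/c nude mice (5-6 weeks) received 6×10^6 A549 cells s.c. in the flank. After two weeks (tumours ~90 mm³) they were split into 5 groups (n = 8). Dosing was 2 or 4 mg/kg, dissolved in DMSO, i.p. once every two days for 16 doses; DMSO vehicle served as control. Body weight and tumour volume (L×S²/2) were recorded every two days; mice were killed at day 32.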

Data set [6] deals with A549. The data set is described as follows: Induction of apoptosis in human A549 cells assessed as low mitochondrial membrane potential after 20 mins by JC-1 staining-based flow cytometric analysis (reference value: 6.3%). Format: functional. Background: In flow cytometry, cells or beads pass a laser one at a time.
Data set [7] has as its system A549. As to the kind of experiment: Induction of apoptosis in human A549 cells assessed as high mitochondrial membrane potential after 20 mins by JC-1 staining-based flow cytometric analysis (reference value: 90.6%). Format: functional.

T1 sequence (P00533 whole entry, the tested form may be a part): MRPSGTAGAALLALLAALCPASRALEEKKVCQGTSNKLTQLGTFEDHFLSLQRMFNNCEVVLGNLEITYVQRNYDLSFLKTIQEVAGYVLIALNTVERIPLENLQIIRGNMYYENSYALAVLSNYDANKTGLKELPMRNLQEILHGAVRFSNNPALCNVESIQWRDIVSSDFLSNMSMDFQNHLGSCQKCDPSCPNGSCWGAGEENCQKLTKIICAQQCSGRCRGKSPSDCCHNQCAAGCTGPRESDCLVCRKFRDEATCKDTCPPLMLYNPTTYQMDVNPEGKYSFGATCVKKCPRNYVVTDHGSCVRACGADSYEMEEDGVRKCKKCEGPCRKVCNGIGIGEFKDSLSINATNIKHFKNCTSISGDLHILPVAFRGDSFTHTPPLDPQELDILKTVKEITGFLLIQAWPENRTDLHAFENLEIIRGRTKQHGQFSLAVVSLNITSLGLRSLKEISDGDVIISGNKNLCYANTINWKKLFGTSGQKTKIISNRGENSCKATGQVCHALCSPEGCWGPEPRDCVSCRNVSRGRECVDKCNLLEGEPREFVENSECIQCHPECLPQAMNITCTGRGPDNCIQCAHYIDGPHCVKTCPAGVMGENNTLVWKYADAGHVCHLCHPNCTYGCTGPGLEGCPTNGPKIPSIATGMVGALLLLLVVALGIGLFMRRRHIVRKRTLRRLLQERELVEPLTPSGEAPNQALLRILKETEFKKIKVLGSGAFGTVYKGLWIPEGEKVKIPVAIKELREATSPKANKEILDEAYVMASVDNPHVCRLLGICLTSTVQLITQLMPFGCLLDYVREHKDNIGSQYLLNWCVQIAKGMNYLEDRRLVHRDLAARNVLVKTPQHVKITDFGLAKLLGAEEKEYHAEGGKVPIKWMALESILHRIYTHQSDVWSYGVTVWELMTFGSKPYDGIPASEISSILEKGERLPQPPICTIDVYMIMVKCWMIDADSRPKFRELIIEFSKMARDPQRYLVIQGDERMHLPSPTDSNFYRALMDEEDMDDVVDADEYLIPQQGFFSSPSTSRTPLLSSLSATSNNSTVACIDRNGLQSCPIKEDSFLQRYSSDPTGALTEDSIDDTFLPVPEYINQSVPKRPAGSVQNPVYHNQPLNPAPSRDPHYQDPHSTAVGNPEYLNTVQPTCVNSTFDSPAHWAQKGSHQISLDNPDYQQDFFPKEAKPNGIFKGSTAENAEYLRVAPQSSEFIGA

Regarding `CC(C)=CC[C@@H](OC(=O)/C=C\C(=O)c1ccc(Br)cc1)C1=CC(=O)c2c(O)ccc(O)c2C1=O`, in data set [1], the CC50 – broadly, the concentration giving 50% cytotoxicity – at 24 h was over 100 µM. For the same compound, the pIC50 (commonly the IC50 on a negative log10 scale, so that one unit is a factor of ten) with HeLa was 5.10; with MCF7, 5.03; in the data set with A549 [2], 5.04; in the data set with NCI-H460 it was 5.19; in the data set on NCI-H1975, 4.88; in data set [3] it was 6.92.

Consider `CC(C)=CC[C@@H](OC(=O)/C=C\C(=O)c1ccc(Cl)cc1)C1=CC(=O)c2c(O)ccc(O)c2C1=O`, for which the CC50 at 24 h in [1] was over 100 µM. Further, the pIC50 was 4.94 in the data set on HeLa; 5.02 with MCF7; 5.07 in the data set on A549 [2]; 4.93 in the data set on NCI-H460; 4.93 in the data set with NCI-H1975; 7.49 in [3].

For the compound `CC(C)=CC[C@@H](OC(=O)/C=C\C(=O)c1ccc(C)c(F)c1)C1=CC(=O)c2c(O)ccc(O)c2C1=O`, the CC50 at 24 h in [1] is over 100 µM. The pIC50 in the data set with HeLa was 5.08; in the data set with MCF7 it was 5.11; in the data set with A549 [2], 5.03; in the data set with NCI-H460, 4.99; in the data set with NCI-H1975, 5.14; in [3] it was 6.97.

Regarding `CC(=O)O[C@H]1C(=O)[C@@]2(C)[C@H]([C@H](OC(=O)c3ccccc3)[C@]3(O)C[C@H](OC(=O)[C@H](O)[C@@H](NC(=O)c4ccccc4)c4ccccc4)C(C)=C1C3(C)C)[C@]1(OC(C)=O)CO[C@@H]1C[C@@H]2O`, at Tubulin (Homo sapiens), the fold change (FC) worked out at 0.82.

Consider `CCc1ccc(C(=O)/C=C\C(=O)O[C@H](CC=C(C)C)C2=CC(=O)c3c(O)ccc(O)c3C2=O)cc1`, for which, in [1], the CC50 at 24 h amounted to 92.4 µM. Further, the pIC50 was 4.82 with HeLa; 5.03 in the data set on MCF7; 4.84 in the data set on A549 [2]; 4.79 in the data set on NCI-H460; 4.91 in the data set on NCI-H1975; 7.29 in data set [3].

Turning to `CC(C)=CC[C@@H](OC(=O)/C=C\C(=O)c1ccc(C)c(Br)c1)C1=CC(=O)c2c(O)ccc(O)c2C1=O`, the CC50 at 24 h in [1] is over 100 µM. For the same compound, the pIC50 was 4.77 with HeLa; 4.85 in the data set on MCF7; 4.81 in the data set with A549 [2]; 5.38 in the data set with NCI-H460; 4.65 in the data set with NCI-H1975; under 6.82 in [3].

Consider `CC(C)=CC[C@@H](OC(=O)/C=C\C(=O)c1ccccc1)C1=CC(=O)c2c(O)ccc(O)c2C1=O`, for which the CC50 at 24 h in data set [1] was over 100 µM. For the same compound, the pIC50 is 4.76 in the data set on HeLa; 4.71 in the data set on MCF7; 5.12 with A549 [2]; 5.34 in the data set on NCI-H460; 4.99 in the data set on NCI-H1975; under 6.82 in data set [3].

For `CC(C)=CC[C@@H](OC(=O)/C=C\C(=O)c1cc(F)ccc1C)C1=CC(=O)c2c(O)ccc(O)c2C1=O`, the CC50 at 24 h in data set [1] was 93.5 µM. Besides, the pIC50 in the data set on HeLa is 4.85; in the data set on MCF7, 5.00; in the data set on A549 [2], 4.87; in the data set with NCI-H460, 5.08; in the data set on NCI-H1975, 5.14; in data set [3] it was 7.63. The Ratio IC50 in data set [4] turned out to be 6.

As for `CN(C)C/C=C/C(=O)Nc1cc2c(Nc3ccc(F)c(Cl)c3)ncnc2cc1O[C@H]1CCOC1` [AFATINIB], the CC50 at 24 h in [1] is 25.3 µM. For the same compound, the pIC50 is 5.19 in the data set on HeLa, 5.12 with MCF7, 5.21 in the data set with NCI-H460 and 5.26 with NCI-H1975.

`CC(C)=CC[C@@H](OC(=O)/C=C\C(=O)c1cc(Cl)ccc1C)C1=CC(=O)c2c(O)ccc(O)c2C1=O`: the CC50 at 24 h in data set [1] was found to be 83.3 µM. In addition, the pIC50 in the data set with HeLa was 5.03; in the data set with MCF7, 4.73; with A549 [2] it was 4.88; in the data set with NCI-H460, 4.99; with NCI-H1975, 4.74; in data set [3], 6.84.

For `CC(C)=CC[C@@H](OC(=O)/C=C\C(=O)c1ccc(C)cc1Cl)C1=CC(=O)c2c(O)ccc(O)c2C1=O`, the CC50 at 24 h in data set [1] was over 100 µM. Besides, the pIC50 in the data set on HeLa is 4.99; in the data set with MCF7 it was 5.18; in the data set with A549 [2], 5.21; in the data set with NCI-H460, 5.09; in the data set with NCI-H1975 it was 5.02; in data set [3], 6.98.

On to `CC(C)=CC[C@@H](OC(=O)/C=C\C(=O)c1ccc(C)cc1)C1=CC(=O)c2c(O)ccc(O)c2C1=O`, for which the 50% cytotoxic concentration (CC50) at 24 h in data set [1] worked out at 64.2 µM. Also, the pIC50 in the data set on HeLa is 5.05; in the data set on MCF7 it was 5.04; in the data set with A549 [2], 5.01; in the data set with NCI-H460 it was 4.94; in the data set with NCI-H1975 it was 4.99; in data set [3], 7.34.

With `CC(C)=CC[C@@H](O)C1=CC(=O)c2c(O)ccc(O)c2C1=O` [SHIKONIN], in [1], the CC50 at 24 h was 12.2 µM. In addition, the pIC50 is 5.11 with HeLa; 5.02 with MCF7; 5.21 in the data set with A549 [2]; 5.30 in the data set with NCI-H460; 5.37 in the data set with NCI-H1975; 6.86 in [3]. The Activity result in data set [5] was “Toxic”.

As to `N#CC(C#N)=NNc1cccc(Cl)c1` [CARBONYL CYANIDE M-CHLOROPHENYLHYDRAZONE], the figures for the Activity in the data set with A549 [6] and in the data set with A549 [7] were 67.9% and 26.5%, respectively.

For `CC(C)=CC[C@@H](OC(=O)/C=C\C(=O)c1ccc(C)cc1F)C1=CC(=O)c2c(O)ccc(O)c2C1=O`, the CC50 at 24 h in data set [1] is over 100 µM. The pIC50 with HeLa is 4.82; in the data set on MCF7 it was 5.18; in the data set on A549 [2], 4.90; in the data set with NCI-H460 it was 4.87; in the data set with NCI-H1975, 5.02; in data set [3], 6.92.

In the case of `CC(C)=CC[C@@H](OC(=O)/C=C\C(=O)c1cc(C)ccc1C)C1=CC(=O)c2c(O)ccc(O)c2C1=O`, the CC50 at 24 h in data set [1] was found to be 78.1 µM. Moreover, the pIC50 in the data set with HeLa is 4.99; with MCF7, 5.28; with A549 [2], 4.88; in the data set on NCI-H460 it was 4.88; in the data set on NCI-H1975, 4.99; in data set [3], under 6.82.

Consider `CC(C)=CC[C@@H](OC(=O)/C=C\C(=O)c1ccc(C)cc1C)C1=CC(=O)c2c(O)ccc(O)c2C1=O`, for which the CC50 at 24 h in [1] is over 100 µM. Further, the pIC50 in the data set with HeLa was 4.73; with MCF7, 5.10; with A549 [2], 4.99; in the data set on NCI-H460 it was 5.04; with NCI-H1975 it was 4.78; in [3] it was under 6.82.

On to `CC(C)=CC[C@@H](OC(=O)/C=C\C(=O)c1ccc(C)c(C)c1)C1=CC(=O)c2c(O)ccc(O)c2C1=O`, for which the CC50 at 24 h in data set [1] was determined as 88.4 µM. Moreover, the pIC50 is 4.99 in the data set with HeLa; 4.84 in the data set on MCF7; 5.04 in the data set with A549 [2]; 4.95 in the data set with NCI-H460; 4.80 with NCI-H1975; 6.93 in data set [3].
